From ChEMBL document CHEMBL1145328, “Synthesis, crystal structure, structure-activity relationships, and antiviral activity of a potent SARS coronavirus 3CL protease inhibitor” (J Med Chem, 2006)
Active and inactive are the calls of the source. The rule behind the calls is not given here.

Experiments:
Replicase polyprotein 1a = Replicase polyprotein 1a (Severe acute respiratory syndrome-related coronavirus, UniProt P0C6U8); test: Inhibition of SARS coronavirus 3CL protease
Outline: (§1)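 SARS 3CLpro (75 nM) or 229E 3CLpro (75 nM), recombinant, expressed as GST fusion in E. coli BL21(DE3)pLysS and released with factor Xa. Enzyme preincubated with compound 20 min at 25 °C. Reaction in Tris-HCl pH 7.5, NaCl, EDTA, DTT and BSA, 30 min at 25 °C, stopped with TFA. Conversion measured by reverse-phase HPLC peak areas. Ki by Cheng–Prusoff.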

MRC5 [1] = test: Cytotoxicity against MRC5 cells infected with human coronavirus 229E; type: functional, cell-based
Human coronavirus 229E = test: Inhibition of human coronavirus 229E 3CL protease; type: functional; outline: as §1
Vero = test: Cytotoxicity against VeroE6 cells infected with SARS coronavirus; type: functional, cell-based; conditions: Chlorocebus sabaeus
SARS-CoV [2] = test: Antiviral activity against SARS coronavirus in VeroE6 cells assessed as reduction in viral load at 0.625 uM; type: functional, Severe acute respiratory syndrome-related coronavirus
SARS-CoV [3] = test: Antiviral activity against SARS coronavirus in VeroE6 cells assessed as reduction in viral load at 1.25 uM; type: functional, Severe acute respiratory syndrome-related coronavirus
SARS-CoV [4] = test: Antiviral activity against SARS coronavirus in VeroE6 cells assessed as reduction in viral load; type: functional, Severe acute respiratory syndrome-related coronavirus
MRC5 [5] = test: Antiviral activity against human coronavirus 229E in MRC5 cells assessed as reduction in viral load at 2.5 uM; type: functional
Outline: (§2)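 HCoV 229E (ATCC VR-740) stocks were grown in MRC-5 cells. MRC-5 cells were preabsorbed with 40 pfu/well virus for 1 h, then unabsorbed virus was removed and serially diluted compound added. Supernatants were harvested and TCID50 titred on fresh MRC-5 cells. Titre is given as log TCID50/mL.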

MRC5 [6] = test: Antiviral activity against human coronavirus 229E in MRC5 cells assessed as reduction in viral load at 5 uM; type: functional; outline: as §2
MRC5 [7] = test: Protection of MRC5 cells infected with human coronavirus 229E at 1 uM; type: functional, cell-based
Outline: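 MRC-5 cells at 90% confluence were infected for 1 h with 10-fold serial dilutions of HCoV 229E stock. Unabsorbed virus was removed and cells overlaid with 0.3% agarose. Compound was present in the medium for 4 days. Cells were then fixed with 10% formalin and stained with 0.5% crystal violet to see plaques.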

Plasma [8] = test: Stability in rat plasma; type: ADME, cell-free
Outline: (§3)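 Human, mouse or rat plasma was prewarmed 5 min at 37 °C. Compound was added from a 100 µM stock in 1% DMSO to give 90% plasma. Samples were shaken at 37 °C for 0, 30 or 120 min, then quenched in acetonitrile with internal standard and centrifuged. Supernatant was diluted and analysed by LC/MS. Result is % of initial remaining.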

[9] = Stability in rat plasma after 30 mins; type: ADME, cell-free; conditions: read-out: Stability; outline: as §3
[10] = Stability in rat plasma after 120 mins; type: ADME, cell-free; conditions: read-out: Stability; outline: as §3
Mus musculus = organism: Mus musculus; test: Stability in mouse plasma; type: ADME; outline: as §3
[11] = Stability in mouse plasma after 30 mins; type: ADME; conditions: read-out: Stability; outline: as §3
[12] = Stability in mouse plasma after 120 mins; type: ADME; conditions: read-out: Stability; outline: as §3
Plasma [13] = test: Stability in human plasma; type: ADME, cell-free; outline: as §3
[14] = Stability in human plasma after 30 mins; type: ADME, cell-free; conditions: read-out: Stability; outline: as §3
[15] = Stability in human plasma after 120 mins; type: ADME, cell-free; conditions: read-out: Stability; outline: as §3
SARS-CoV [16] = test: Antiviral activity against SARS coronavirus in VeroE6 cells assessed as reduction in viral load at 2.5 uM; type: functional, Severe acute respiratory syndrome-related coronavirus
SARS-CoV [17] = test: Antiviral activity against SARS coronavirus in VeroE6 cells assessed as reduction in viral load at 5 uM; type: functional, Severe acute respiratory syndrome-related coronavirus
SARS-CoV [18] = test: Antiviral activity against SARS coronavirus in VeroE6 cells assessed as reduction in viral load at 10 uM; type: functional, Severe acute respiratory syndrome-related coronavirus
MRC5 [19] = test: Antiviral activity against human coronavirus 229E in MRC5 cells assessed as reduction in viral load; type: functional; outline: as §2
MRC5 [20] = test: Antiviral activity against human coronavirus 229E in MRC5 cells assessed as reduction in viral load at 0.625 uM; type: functional; outline: as §2
MRC5 [21] = test: Antiviral activity against human coronavirus 229E in MRC5 cells assessed as reduction in viral load at 1.25 uM; type: functional; outline: as §2

CCOC(=O)/C=C/[C@H](C[C@@H]1CCNC1=O)NC(=O)[C@H](Cc1ccccc1)NC(=O)[C@@H](NC(=O)OCc1ccccc1)C(C)C
Ki (Replicase polyprotein 1a): 2260 nM
IC50 (MRC5 [1]): 13200 nM

CC(OC(C)(C)C)[C@H](NC(=O)OCc1ccccc1)C(=O)N[C@@H](CC1CCCCC1)C(=O)N[C@H](C=O)C[C@@H]1CCNC1=O (some centres undefined)
Ki (Replicase polyprotein 1a): 53 nM
Ki (Human coronavirus 229E): 68 nM
IC50 (MRC5 [1]): 140 nM
IC50 (Vero): 600 nM
log10 TCID50 (SARS-CoV [2]): 6.4
log10 TCID50 (SARS-CoV [3]): 6
log10 TCID50 (SARS-CoV [4]): 6.7
log10 TCID50 (MRC5 [5]): 1.3
log10 TCID50 (MRC5 [6]): 1.3
Activity (MRC5 [7]): Active
Stability (Plasma [8]): 100%
remaining at 0.5 h [9]: 70%
remaining at 2 h [10]: 73%
Stability (Mus musculus): 100%
remaining at 0.5 h [11]: 84%
remaining at 2 h [12]: 71%
Stability (Plasma [13]): 100%
remaining at 0.5 h [14]: 81%
remaining at 2 h [15]: 83%
log10 TCID50 (SARS-CoV [16]): 5
log10 TCID50 (SARS-CoV [17]): 2
log10 TCID50 (SARS-CoV [18]): 2
log10 TCID50 (MRC5 [19]): 6.51
log10 TCID50 (MRC5 [20]): 3
log10 TCID50 (MRC5 [21]): 1.3

CCOC(=O)/C=C/[C@H](C[C@@H]1CCNC1=O)NC(=O)[C@H](CC(C)C)NC(=O)[C@@H](NC(=O)OCc1ccccc1)C(C)C
Ki (Replicase polyprotein 1a): 660 nM
IC50 (MRC5 [1]): 9100 nM

CCOC(=O)/C=C/[C@H](C[C@@H]1CCNC1=O)NC(=O)[C@H](Cc1ccc(F)cc1)NC(=O)[C@@H](NC(=O)c1cc(C)on1)C(C)C
Ki (Replicase polyprotein 1a): > 10000 nM
Ki (Human coronavirus 229E): > 10000 nM
IC50 (MRC5 [1]): > 20000 nM

CCOC(=O)/C=C/[C@H](C[C@@H]1CCNC1=O)NC(=O)[C@H](CC(C)C)NC(=O)[C@@H](NC(=O)OCc1ccccc1)C(C)OC(C)(C)C (some centres undefined)
Ki (Replicase polyprotein 1a): 58 nM
IC50 (MRC5 [1]): 880 nM
